19 compounds from ChEMBL document CHEMBL1152957, “Synthesis and biological evaluation of novel 4-azaindolyl-indolyl-maleimides as glycogen synthase kinase-3beta (GSK-3beta) inhibitors” (Bioorg Med Chem, 2009) can be followed below.

pIC50: −log10 of the molar value. Activity calls are given as the source filed them. The calls are words filed in the database; no cut-off is given here.

The target of assay [1] is T1, Glycogen synthase kinase-3 beta (Homo sapiens, UniProt P49841). The experiment in a line: Inhibition of recombinant GST-GSK3beta expressed in Escherichia coli BL21 (DE3).
Target sequence in this assay (P49841 whole entry): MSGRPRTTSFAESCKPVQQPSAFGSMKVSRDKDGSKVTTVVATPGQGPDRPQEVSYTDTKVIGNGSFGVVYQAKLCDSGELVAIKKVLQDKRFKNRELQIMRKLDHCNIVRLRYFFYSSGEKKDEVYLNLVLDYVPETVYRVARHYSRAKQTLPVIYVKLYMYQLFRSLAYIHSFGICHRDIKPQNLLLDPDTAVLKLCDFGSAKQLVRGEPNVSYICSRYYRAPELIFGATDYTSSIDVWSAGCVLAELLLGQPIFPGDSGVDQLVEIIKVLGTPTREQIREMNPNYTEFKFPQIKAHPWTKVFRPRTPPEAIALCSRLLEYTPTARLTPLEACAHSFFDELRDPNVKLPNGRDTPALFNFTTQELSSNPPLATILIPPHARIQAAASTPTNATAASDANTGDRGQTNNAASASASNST
For assay [2], the target named is T1, Glycogen synthase kinase-3 beta. The experiment in a line: Inhibition of GSK3-beta in human SH-Sy5Y cells assessed as reduction of amyloid beta (25-35)-induced Tau hyperphosphorylation at Ser396 at 10 uM treated 1 hr before amyloid beta (25-35) challenge measured after 6 hrs by Western blotting. The assay is classed as cell-based. The procedure, abridged: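 SH-SY5Y cells from ATCC kept in 1:1 DMEM:Ham's F12 with 10% FBS and penicillin/streptomycin under 5% CO2. Grown to about 80% confluence and serum-starved 12 h. Inhibitor added for 1 h, then amyloid beta 25–35 for 6 h. Lysed in SDS loading buffer and run on 10% SDS-PAGE. Western blot on PVDF with rabbit anti-Tau pS396 and ECL detection.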
(In general: In western blotting, separated proteins are transferred to a membrane and probed.)
Target sequence in this assay (P49841 whole entry, looked up): as the sequence (P49841 whole entry) above

Assay [3] deals with T2, Aurora kinase A (Homo sapiens, UniProt O14965).
T2 sequence (O14965 whole entry): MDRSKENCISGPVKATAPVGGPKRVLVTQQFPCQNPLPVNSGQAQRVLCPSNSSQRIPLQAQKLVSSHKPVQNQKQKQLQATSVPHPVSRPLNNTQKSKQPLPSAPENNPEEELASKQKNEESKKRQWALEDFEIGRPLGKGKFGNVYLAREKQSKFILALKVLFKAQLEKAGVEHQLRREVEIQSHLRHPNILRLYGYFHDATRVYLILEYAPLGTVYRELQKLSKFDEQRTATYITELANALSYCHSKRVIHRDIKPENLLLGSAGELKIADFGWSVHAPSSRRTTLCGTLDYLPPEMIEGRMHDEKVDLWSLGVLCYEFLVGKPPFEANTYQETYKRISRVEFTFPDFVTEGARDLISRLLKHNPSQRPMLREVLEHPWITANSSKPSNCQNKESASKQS
The experiment in a line: Inhibition of recombinant Aurora A expressed in Escherichia coli.

The target of assay [4] is Mitogen-activated protein kinase 3 (Homo sapiens, UniProt P27361). As to the kind of experiment: Inhibition of recombinant ERK1 expressed in Escherichia coli.
Assay [5] addresses T3, Inhibitor of nuclear factor kappa-B kinase subunit beta (Homo sapiens, UniProt O14920).
T3 sequence (O14920 whole entry): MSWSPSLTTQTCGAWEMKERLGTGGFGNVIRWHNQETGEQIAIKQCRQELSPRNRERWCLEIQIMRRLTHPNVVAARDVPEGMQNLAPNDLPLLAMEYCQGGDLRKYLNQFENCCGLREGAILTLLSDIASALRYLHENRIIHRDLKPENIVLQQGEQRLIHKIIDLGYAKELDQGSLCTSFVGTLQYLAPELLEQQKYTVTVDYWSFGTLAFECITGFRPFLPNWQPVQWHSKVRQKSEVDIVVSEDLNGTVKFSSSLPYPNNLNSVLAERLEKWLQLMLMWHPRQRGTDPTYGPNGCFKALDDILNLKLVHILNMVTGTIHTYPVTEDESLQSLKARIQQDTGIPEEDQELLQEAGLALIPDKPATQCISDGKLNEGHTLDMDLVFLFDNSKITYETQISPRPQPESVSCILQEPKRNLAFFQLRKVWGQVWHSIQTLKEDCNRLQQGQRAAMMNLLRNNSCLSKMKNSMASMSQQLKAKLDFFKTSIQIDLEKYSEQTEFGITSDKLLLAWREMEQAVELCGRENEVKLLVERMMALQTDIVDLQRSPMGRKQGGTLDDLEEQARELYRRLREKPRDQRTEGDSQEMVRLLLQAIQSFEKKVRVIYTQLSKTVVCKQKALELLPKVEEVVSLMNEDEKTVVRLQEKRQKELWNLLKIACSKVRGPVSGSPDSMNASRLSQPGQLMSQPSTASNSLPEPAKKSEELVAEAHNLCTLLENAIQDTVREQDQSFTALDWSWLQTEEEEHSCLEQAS
The experiment in a line: Inhibition of recombinant IKK2 expressed in Bac-to Bac baculovirus system.

Assay [6] addresses Dual specificity mitogen-activated protein kinase kinase 1 (Homo sapiens, UniProt Q02750). As to the kind of experiment: Inhibition of recombinant MEK1 expressed in Escherichia coli.
The target of assay [7] is T4, Protein kinase C epsilon type (Homo sapiens, UniProt Q02156).
T4 sequence (Q02156 whole entry): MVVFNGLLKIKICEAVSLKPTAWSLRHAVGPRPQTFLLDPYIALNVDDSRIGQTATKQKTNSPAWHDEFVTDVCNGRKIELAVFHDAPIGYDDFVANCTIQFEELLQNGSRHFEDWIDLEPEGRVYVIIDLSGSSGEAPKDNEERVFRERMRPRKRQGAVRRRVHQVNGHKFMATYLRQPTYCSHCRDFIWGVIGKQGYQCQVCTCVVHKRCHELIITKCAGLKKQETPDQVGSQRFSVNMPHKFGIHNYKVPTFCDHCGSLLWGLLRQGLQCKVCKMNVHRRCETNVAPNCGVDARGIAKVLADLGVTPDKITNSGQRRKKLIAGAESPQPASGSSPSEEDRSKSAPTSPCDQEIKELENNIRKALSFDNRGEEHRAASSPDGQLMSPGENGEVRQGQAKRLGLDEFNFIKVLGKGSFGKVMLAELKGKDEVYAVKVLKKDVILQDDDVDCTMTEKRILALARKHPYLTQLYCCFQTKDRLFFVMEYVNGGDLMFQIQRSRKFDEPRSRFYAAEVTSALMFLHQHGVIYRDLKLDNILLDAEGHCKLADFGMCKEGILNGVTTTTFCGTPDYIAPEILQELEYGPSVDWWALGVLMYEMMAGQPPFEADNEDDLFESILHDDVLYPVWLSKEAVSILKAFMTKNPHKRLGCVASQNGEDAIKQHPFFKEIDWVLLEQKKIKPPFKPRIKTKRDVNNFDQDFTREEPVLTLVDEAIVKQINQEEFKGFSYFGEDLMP
As to the kind of experiment: Inhibition of recombinant PKCE expressed in Bac-to Bac baculovirus system.

Sequence of Mitogen-activated protein kinase 3 (P27361 whole entry): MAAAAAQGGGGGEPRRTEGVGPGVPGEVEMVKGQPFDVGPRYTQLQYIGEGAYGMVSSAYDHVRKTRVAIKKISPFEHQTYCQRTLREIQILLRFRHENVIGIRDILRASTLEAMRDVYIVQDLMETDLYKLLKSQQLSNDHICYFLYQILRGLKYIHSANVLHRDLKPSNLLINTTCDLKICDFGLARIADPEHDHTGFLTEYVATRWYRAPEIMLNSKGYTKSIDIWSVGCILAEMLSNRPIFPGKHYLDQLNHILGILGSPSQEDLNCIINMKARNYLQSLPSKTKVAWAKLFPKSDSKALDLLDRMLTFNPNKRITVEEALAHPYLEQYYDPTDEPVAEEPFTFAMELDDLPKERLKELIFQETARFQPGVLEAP
Sequence of Dual specificity mitogen-activated protein kinase kinase 1 (Q02750 whole entry): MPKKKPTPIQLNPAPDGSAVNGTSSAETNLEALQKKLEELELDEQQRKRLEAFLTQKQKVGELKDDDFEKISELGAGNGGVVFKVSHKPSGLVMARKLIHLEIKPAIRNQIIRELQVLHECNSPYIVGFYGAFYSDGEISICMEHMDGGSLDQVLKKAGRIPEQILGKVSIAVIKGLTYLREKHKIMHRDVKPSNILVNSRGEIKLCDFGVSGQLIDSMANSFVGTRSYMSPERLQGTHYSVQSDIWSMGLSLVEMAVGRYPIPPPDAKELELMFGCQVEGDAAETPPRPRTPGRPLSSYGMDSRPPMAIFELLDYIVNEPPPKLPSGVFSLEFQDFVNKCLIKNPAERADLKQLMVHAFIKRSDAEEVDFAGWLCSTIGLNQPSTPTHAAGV

As for `Cn1cc(C2=C(c3cn(CCCn4ccnc4)c4ccccc34)C(=O)NC2=O)c2ncccc21`, the pIC50 in assay [1] is 6.18.
On the same count and under the same terms, for `O=C1NC(=O)C(n2ccc3ncccc32)=C1c1cn(CCCn2ccnc2)c2ccccc12` the value was 6.26.
On to `O=C1NC(=O)C(n2ccc3ncccc32)=C1c1cn(CCCn2ccnc2)c2ccc(Br)cc12`, for which the pIC50 was 6.85 in assay [1]; less than 4.40 in assay [3]; less than 4.40 in assay [4]; less than 4.40 in assay [5]; less than 4.40 in assay [6]; less than 4.40 in assay [7]. Besides, the outcome in assay [2] was Active.
`O=C1NC(=O)C(n2ccc3ncccc32)=C1c1cn(CCCN2CCOCC2)c2ccccc12`: the negative logarithm of the IC50 (pIC50) in assay [1] is 5.75.
The same measure, in the same setting: to `CN(C)CCCn1cc(C2=C(n3ccc4ncccc43)C(=O)NC2=O)c2ccccc21` belongs 4.87; to `O=C1NC(=O)C(n2ccc3ncccc32)=C1c1cn(CCCN2CCCCC2)c2ccccc12`, 4.90.
On the same count and under the same terms, to `O=C1C(c2cn(CCCn3ccnc3)c3ccccc23)=C(n2ccc3ncccc32)C(=O)N1c1ccccc1` belongs less than 4.13.
As to `O=C1NC(=O)C(n2ccc3ncccc32)=C1c1cn(CCn2ccnc2)c2ccccc12`, the pIC50 in assay [1] is 6.59; in assay [3], less than 4.40; in assay [4] it was less than 4.40; in assay [5], less than 4.40; in assay [6], less than 4.40; in assay [7], less than 4.40. In addition, the outcome in assay [2] was inactive.
In the case of `O=C1NC(=O)C(n2ccc3ncccc32)=C1c1cn(CCCn2ccnc2)c2cc(Br)ccc12`, in assay [1], the pIC50 is 6.02. The outcome in assay [2] was inactive.
For `O=C1NC(=O)C(n2ccc3ncccc32)=C1c1c[nH]c2ccccc12`, the negative-log IC50 (pIC50) in assay [1] is 4.51.
With `Cn1cc(C2=C(c3cn(CCCO)c4ccccc34)C(=O)NC2=O)c2ncccc21`, the pIC50 in assay [1] was 5.94.
On the same count and under the same terms, for `Cn1cc(C2=C(c3cn(CCN4CCOCC4)c4ccccc34)C(=O)NC2=O)c2ncccc21` the value was 6.05; for `CN(C)CCCn1cc(C2=C(n3ccc4ncccc43)C(=O)NC2=O)c2ccc(F)cc21`, 4.91; for `O=C1NC(=O)C(n2ccc3ncccc32)=C1c1cn(CCCn2ccnc2)c2cc(F)ccc12`, 6.51.
In the case of `Cn1cc(C2=C(c3cn(CCCN4CCOCC4)c4ccccc34)C(=O)NC2=O)c2ncccc21`, the pIC50 in assay [1] was 6.12; in assay [3], less than 4.40; in assay [4] it was less than 4.40; in assay [5], less than 4.40; in assay [6], less than 4.40; in assay [7], less than 4.40. Moreover, the result in assay [2] was Active.
Regarding `COc1ccc2c(c1)c(C1=C(n3ccc4ncccc43)C(=O)NC1=O)cn2CCCN(C)C`, in assay [1], the negative logarithm of the IC50 (pIC50) was 4.65.
Same read-out and setting: to `CN(C)CCCn1cc(C2=C(n3ccc4ncccc43)C(=O)NC2=O)c2ccc(Br)cc21` belongs 5.65.
For `O=C1NC(=O)C(n2ccc3ncccc32)=C1c1cn(CCCCn2ccnc2)c2ccccc12`, the pIC50 in assay [1] is 6.07. Moreover, the outcome in assay [2] was inactive.
On the same counts, the results for `COc1ccc2c(c1)c(C1=C(n3ccc4ncccc43)C(=O)NC1=O)cn2CCCn1ccnc1` are 6.32 and “inactive”.

A word on the pIC50: it is the negative decadic logarithm of the IC50, by convention in mol/L.
